Laboratory results from ChEMBL document CHEMBL4513216, “Probing the Open Global Health Chemical Diversity Library for Multistage-Active Starting Points for Next-Generation Antimalarials” (ACS Infect Dis, 2020).

Assay: Toxicity liver stage against HepG2, at 10uM
Assay type: cell-based
Set-up: test concentration 10 uM, cell line HepG2-A16-CD81EGFP
Conditions: human, HepG2-A16-CD81EGFP cells; read-out: INHIBITION
Outline: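 Uninfected HepG2-A16-CD81EGFP cells, 3 × 10^3 per well, 1536-well, plated on prespotted compound at 10 μM final, parasite-free screening media added to match infected plates; puromycin 10 μM positive, DMSO 0.5% negative; run in parallel with 48 h PbLuc assay at 37 °C, 5% CO2; viability by CellTiter-Glo luminescence, normalized to controls.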

Compound | cytotoxicity at 10 µM
Cc1csc(CNC(=O)NCC(O)c2ccc(F)cc2)n1 (configuration not stated) | 12.1%
Cc1ncccc1-c1cc2cccnc2n1CCCNC(=O)C1CC1 | 2.18%
Cc1ncsc1C(=O)NCC1CCC2(CCNCC2)CO1 (configuration not stated) | 19.1%
CCc1oc2ccc(NS(C)(=O)=O)cc2c1C(=O)OC | 6.8%
CC(C)NC(=O)CN(C1CC1)C(C)C1CC1 (configuration not stated) | -1.6%
CCc1ccc(O)c(C(=O)N2CCN(CC(=O)N3CCCCC3)CC2)c1 | 9.06%
COc1ccc(C(=O)N2CCCCC2c2nc(C)cs2)nn1 (configuration not stated) | -6.77%
CC(C)Oc1ccc(Cl)c(C(=O)N2CCN(CCO)CC2)n1 | -3.82%
Cc1cccc(CN2C[C@H](OCc3ccccn3)[C@H]3COC[C@H]32)n1 | -92.6%
COc1ccc(N2CCN(C(=O)NC(C)c3nncn3C)CC2)cc1 (configuration not stated) | -7.12%
Cc1noc2ncnc(N3CCC(O)(Cn4ccnc4)CC3)c12 | 0.648%
CC(=O)Nc1nc(C2CCN(C(C)=O)CC2)cs1 | 4.3%
CCn1cc(CN2CCCC(c3[nH]ncc3-c3ccc(F)cc3)C2)cn1 (configuration not stated) | 1.63%
CN1CCC(N2CCCC(C(=O)N3Cc4ccccc4C3)C2)CC1 (configuration not stated) | 5.19%
N#Cc1ccccc1N1CCCN(C(=O)CCc2ccco2)CC1 | -8.48%
CCc1ncncc1C(=O)NCCN1CCC(C)CC1 | -15.6%
Cc1cc(C)c2c(N(C)CC3CCOC3)ncnc2n1 (configuration not stated) | -146%
CCCN(CC)C(=O)c1nc2c(n1C)CCN(Cc1ccccc1)C2 | 7.28%
O=C(NCCO)c1cc(-c2ccc3c(c2)CCO3)n[nH]1 | -11.9%

Compound | cytotoxicity at 10 µM
O=C(c1cccnc1)N1CCN(c2ccnc3ccsc23)CC1 | 5.77%
COc1ccc(C2CCN(CCCC#N)CC2)cc1 | -9.89%
CCn1nc(CNC(C)(C)CO)c(-c2ccccc2)n1 | 8.96%
Cn1cnc2c1CCN(CCCc1ccccc1)C2 | -1.13%
Cc1cc(C)n(CC2CCCN2CCc2ccccn2)n1 (configuration not stated) | -8.01%
COc1ccc2cc(C(=O)N3CCCCC3Cn3cccn3)[nH]c2c1 (configuration not stated) | -9.32%
O=C(NC1CCCN(c2ccccc2Cl)C1)c1nc(=O)[nH][nH]1 (configuration not stated) | -10.9%
CCc1nc(C2CCCN2c2ncc(Br)cn2)no1 (configuration not stated) | -0.36%
Cc1cc(N2CCN(c3ccc(=O)[nH]n3)CC2)nc(-c2ccncc2)n1 | -5.19%
CC(c1ccccn1)N(C)Cc1cccc(C(=O)Nc2nccn2C)c1 (configuration not stated) | 14.6%
O=C(Cn1nc2c(cc1=O)CCCC2)NC(Cc1ccccc1)C(=O)O (configuration not stated) | 2.24%
COCCOc1cccc(C(=O)N2CCCC(n3ccnc3)C2)c1 (configuration not stated) | -17.1%
O=S(=O)(NCc1ccc(S(=O)(=O)N2CCCC2)s1)c1ccc(Cl)cc1 | -44%
COCc1ccccc1CNC(=O)CNc1cccc(Cl)c1OC | 6.39%
COC(=O)c1ccc(N2CCN(C(=O)c3ccco3)C(C)C2)cc1 (configuration not stated) | -8.15%
O=C(CCn1ncc2c(Cl)cccc21)NCC1CC1 | 10.6%
CNC(=O)COc1cccc(CNCc2c(C)noc2C)c1 | -10.3%
CCC(NC(=O)c1cnc(N(C)C)nc1C)c1ccc(S(C)(=O)=O)cc1 (configuration not stated) | -3.5%
CN(C1CCCC1)C(C)(C)C(=O)NCCS(C)(=O)=O | -49.7%

Compound | cytotoxicity at 10 µM
CN(CCO)C[C@@H]1CN(C(=O)c2cccc(OC(F)F)c2)C[C@@H]1CO | -0.185%
CC(C)n1[nH]c(=O)c2c1NC(=O)CSC2c1ccc(OCC(N)=O)cc1 (configuration not stated) | 8.46%
O=C(c1ccc(F)cc1)N1C[C@H]2CCC[C@@]2(COCc2ccccn2)C1 | 2.06%
CCN1CCN(C(=O)c2cc(-c3cccs3)cs2)CC1 | 2.93%
CCCOc1cccc(NS(=O)(=O)c2cc(C(=O)O)cs2)c1 | 1.09%
CC(=O)NCCNC(=O)Nc1cc(C(C)(C)C)sc1C#N | 0.665%
c1cc(CN2CCc3c(CN4CCCC4)n[nH]c3C2)ccn1 | -10.5%
CCc1cccc(OCCN(C)C(=O)c2ccccc2NCC(=O)O)c1 | -2.69%
Cc1cnccc1CN1CC[C@@](C)(O)[C@H](Oc2cccc(F)c2)C1 | 1.52%
Cn1nccc1C(=O)N1CCCC1c1[nH]ncc1C(N)=O (configuration not stated) | -15.2%
Cc1cnc(-n2cnnc2)c(-c2cccc3c2CCNC3)c1 | 17.7%
Cc1ccc(C(=O)NC2CCN(C(=O)Nc3ccccn3)CC2)o1 | 4.86%
Cc1noc(C)c1CN(C)C(=O)C1CCN(S(N)(=O)=O)CC1 | 7.47%
CCCN(C(=O)c1ocnc1C)C1CCCN(Cc2ccccc2)C1 (configuration not stated) | -7.79%
CC(C)(C)c1nc(CN2CCC(c3nc4cc(Cl)ccc4o3)CC2)no1 | 3.9%
Cc1ccc(-n2c(COC(C)C)n[nH]c2=O)cc1 | 9.47%
Cc1ccc(C(=O)N2CCc3c(COCC4CC4)cncc3C2)o1 | -74.2%
N#CCC(=O)NCc1nnc2n1CCN(Cc1ccsc1)C2 | -131%
COc1ccc(N(C)C(=O)c2ccc(Cl)c(S(C)(=O)=O)c2)cn1 | -11.2%
